The values that follow come from ChEMBL document CHEMBL2390935, “Synthesis and pharmacological properties of a new hydrophilic and orally bioavailable 5-HT4 antagonist” (Eur J Med Chem, 2013).

Structures are written as SMILES. Bounds are passed on as bounds.

The test system of series [1] is Rattus norvegicus. Kind of series: Oral bioavailability in Sprague-Dawley rat assessed as 2-[4-[[4-(3,4-dihydro-2H-[1,3]oxazino[3,2-a]indole-10-carbonyloxymethyl)-1-piperidinyl]methyl]phenyl]-2-methylpropanoic acid level at 10 mg/kg by LC-MS/MS analysis. As to conditions: in vivo. The format is ADME, organism-based. Put shortly: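 Rats given 10 mg/kg orally and, for the free acid, 1 mg/kg i.v. Free-acid plasma levels measured by LC-MS at timed points. AUC by linear trapezoidal rule, extrapolated to infinity. F = (AUC p.o./dose p.o.)/(AUC i.v./dose i.v.), reported as %.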

The test system of series [2] is Rattus norvegicus. Kind of series: Elimination half life in Sprague-Dawley rat assessed as 2-[4-[[4-(3,4-dihydro-2H-[1,3]oxazino[3,2-a]indole-10-carbonyloxymethyl)-1-piperidinyl]methyl]phenyl]-2-methylpropanoic acid level at 10 mg/kg, po by LC-MS/MS analysis. The settings on record: in vivo. The format is ADME, organism-based. More on the design: dose 10 mg/kg, route oral. The method in brief:
(§1)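 Male Sprague-Dawley rats, 10 mg/kg p.o. in 10% ethanol/water or 2% β-cyclodextrin (1.0 mg/ml), n = 2–3. Tail-vein and terminal cardiac blood taken under isoflurane at 5 min–24 h. Plasma acidified and acetonitrile-precipitated, then the free acid measured by LC-MS MRM (LOQ 0.5 ng/ml). Non-compartmental analysis per animal, averaged. T1/2 from the terminal log-linear regression; Cmax and Tmax read directly.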

Series [3] deals with Rattus norvegicus. Kind of series: Tmax in Sprague-Dawley rat assessed as 2-[4-[[4-(3,4-dihydro-2H-[1,3]oxazino[3,2-a]indole-10-carbonyloxymethyl)-1-piperidinyl]methyl]phenyl]-2-methylpropanoic acid level at 10 mg/kg, po by LC-MS/MS analysis. More on the design: dose 10 mg/kg, route oral. The format is ADME, organism-based. The settings on record: in vivo. The method in brief:
as §1

Series [4] relates to Rattus norvegicus. Kind of series: Cmax in Sprague-Dawley rat assessed as 2-[4-[[4-(3,4-dihydro-2H-[1,3]oxazino[3,2-a]indole-10-carbonyloxymethyl)-1-piperidinyl]methyl]phenyl]-2-methylpropanoic acid level at 10 mg/kg, po by LC-MS/MS analysis. Type of series: ADME, organism-based. More on the design: dose 10 mg/kg, route oral. As to conditions: in vivo. The method in brief:
as §1

The test system of series [5] is Rattus norvegicus. As to the kind of experiment: AUC in Sprague-Dawley rat assessed as 2-[4-[[4-(3,4-dihydro-2H-[1,3]oxazino[3,2-a]indole-10-carbonyloxymethyl)-1-piperidinyl]methyl]phenyl]-2-methylpropanoic acid level at 10 mg/kg, po by LC-MS/MS analysis. The format is ADME, organism-based, Plasma. More on the design: dose 10 mg/kg, route oral. As to conditions: in vivo. Put shortly:
as §1

Series [6] in a line: 1-octanol-PBS partition coefficient, log D of the compound at pH 7.4 by shake-flask method. Type of series: physicochemical.
Series [7] concerns the target T1, 5-hydroxytryptamine receptor 4 (Homo sapiens, UniProt Q13639). Kind of series: Displacement of [3H]GR113808 from human 5-HT4B receptor expressed in HEK293 cells after 1 hr by liquid scintillation counting analysis. The format is cell-based. Put shortly:
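Competitive binding with 0.3 nM [3H]GR113808 on membranes from HEK293 cells stably expressing human 5-HT4(b).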
In general terms: Displacement assays read how much labelled ligand stays bound in the presence of the test substance.

Series [8] has as its target T1, 5-hydroxytryptamine receptor 4. As to the kind of experiment: Antagonist activity at human 5-HT4B receptor expressed in HEK293 cells assessed as inhibition of 5-HT-stimulated adenylyl cyclase activity after 20 mins. The format is functional, cell-based. The method in brief: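 Membranes from HEK293 cells stably expressing human 5-HT4(b). Adenylyl cyclase activity stimulated by 1 µM 5-HT. Inhibition measured across a concentration range of test compound.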

Series [9] is described as follows: Oral bioavailability in Sprague-Dawley rat at 10 mg/kg by LC-MS/MS analysis. The format is ADME, organism-based. The settings on record: in vivo. The method in brief: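 Male Sprague-Dawley rats dosed 10 mg/kg p.o. and 1 mg/kg i.v. Plasma free acid measured by LC-MS/MS at timed samples up to 24 h. Non-compartmental AUC (trapezoidal, extrapolated to infinity). F = (AUC p.o./dose p.o.)/(AUC i.v./dose i.v.), expressed in %.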

Series [10] is described as follows: Elimination half life in Sprague-Dawley rat at 10 mg/kg, po by LC-MS/MS analysis. Type of series: ADME, organism-based. More on the design: dose 10 mg/kg, route oral. The settings on record: in vivo, read-out: beta t1/2. The method in brief: (§2)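 Male Sprague-Dawley rats (n = 3 per compound, n = 2 for the medoxomil prodrug) given 10 mg/kg p.o., in 10% ethanol in water or in 2% β-cyclodextrin (1.0 mg/ml). Tail-vein and terminal blood taken to 24 h. Plasma acidified and acetonitrile-precipitated. Free acid quantified by UPLC-ESI MRM MS. Non-compartmental analysis for each animal, then averaged; AUC by linear trapezoidal rule extrapolated to infinity; Cmax and Tmax read directly; T1/2 from terminal slope.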

Series [11] in a line: Tmax in Sprague-Dawley rat at 10 mg/kg, po by LC-MS/MS analysis. Type of series: ADME, organism-based. More on the design: dose 10 mg/kg, route oral. As to conditions: in vivo. Put shortly: as §2
The nature of series [12]: Cmax in Sprague-Dawley rat at 10 mg/kg, po by LC-MS/MS analysis. Type of series: ADME, organism-based. More on the design: dose 10 mg/kg, route oral. As to conditions: in vivo. The method in brief: as §2
Series [13] relates to Rattus norvegicus. As to the kind of experiment: AUC in Sprague-Dawley rat at 10 mg/kg, po by LC-MS/MS analysis. Type of series: ADME, organism-based, Plasma. As to conditions: in vivo. More on the design: dose 10 mg/kg, route oral. Put shortly: as §2
Series [14] is described as follows: Metabolic stability in human liver microsomes assessed as compound remaining at 2 uM after 60 mins by LC-MS analysis. Type of series: ADME, Microsome. As to conditions: read-out: Stability. Put shortly:
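Pooled human liver microsomes (30 donors) at 0.5 mg protein/ml, 2 µM substrate, 1% DMSO, 1 mM NADPH plus 1 mM UDPGA, 37 °C. Cofactor-free parallel incubations run. Samples taken at 0, 10, 30 and 60 min and quenched with ice-cold acetonitrile. Disappearance judged by LC-MS peak area against the 0 min sample without cofactors.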
In general terms: Microsomes from liver hold many membrane-bound enzymes, among them those of drug oxidation.

The target of series [15] is Voltage-gated inwardly rectifying potassium channel KCNH2 (Homo sapiens, UniProt Q12809). As to the kind of experiment: Inhibition of human ERG expressed in HEK293 cells by whole-cell patch-clamp technique. Type of series: cell-based. The method in brief:
(§3)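 Whole-cell patch clamp on isolated hERG-expressing cells superfused with HB-PSS, one cell per coverslip, holding potential -80 mV. Peak tail current averaged over 5–10 pulses. Baseline taken before exposure; ascending concentrations applied to steady state without washout, at least 3 cells per concentration. Residual current corrected for time-matched vehicle rundown. IC50 from a Hill-type fit. Terfenadine 50 nM served as positive control.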
(In patch-clamp work, channel activity is measured electrically.)

Another series deals with hERG (KCNH2) (Homo sapiens, UniProt Q12809). As to the kind of experiment: Inhibition of human ERG expressed in HEK293 cells at 100 uM by whole-cell patch-clamp technique relative to control. Type of series: cell-based. As to conditions: HEK293 cells expressing human ERG. The method in brief: as §3
Sequence of hERG (KCNH2) (Q12809 whole entry): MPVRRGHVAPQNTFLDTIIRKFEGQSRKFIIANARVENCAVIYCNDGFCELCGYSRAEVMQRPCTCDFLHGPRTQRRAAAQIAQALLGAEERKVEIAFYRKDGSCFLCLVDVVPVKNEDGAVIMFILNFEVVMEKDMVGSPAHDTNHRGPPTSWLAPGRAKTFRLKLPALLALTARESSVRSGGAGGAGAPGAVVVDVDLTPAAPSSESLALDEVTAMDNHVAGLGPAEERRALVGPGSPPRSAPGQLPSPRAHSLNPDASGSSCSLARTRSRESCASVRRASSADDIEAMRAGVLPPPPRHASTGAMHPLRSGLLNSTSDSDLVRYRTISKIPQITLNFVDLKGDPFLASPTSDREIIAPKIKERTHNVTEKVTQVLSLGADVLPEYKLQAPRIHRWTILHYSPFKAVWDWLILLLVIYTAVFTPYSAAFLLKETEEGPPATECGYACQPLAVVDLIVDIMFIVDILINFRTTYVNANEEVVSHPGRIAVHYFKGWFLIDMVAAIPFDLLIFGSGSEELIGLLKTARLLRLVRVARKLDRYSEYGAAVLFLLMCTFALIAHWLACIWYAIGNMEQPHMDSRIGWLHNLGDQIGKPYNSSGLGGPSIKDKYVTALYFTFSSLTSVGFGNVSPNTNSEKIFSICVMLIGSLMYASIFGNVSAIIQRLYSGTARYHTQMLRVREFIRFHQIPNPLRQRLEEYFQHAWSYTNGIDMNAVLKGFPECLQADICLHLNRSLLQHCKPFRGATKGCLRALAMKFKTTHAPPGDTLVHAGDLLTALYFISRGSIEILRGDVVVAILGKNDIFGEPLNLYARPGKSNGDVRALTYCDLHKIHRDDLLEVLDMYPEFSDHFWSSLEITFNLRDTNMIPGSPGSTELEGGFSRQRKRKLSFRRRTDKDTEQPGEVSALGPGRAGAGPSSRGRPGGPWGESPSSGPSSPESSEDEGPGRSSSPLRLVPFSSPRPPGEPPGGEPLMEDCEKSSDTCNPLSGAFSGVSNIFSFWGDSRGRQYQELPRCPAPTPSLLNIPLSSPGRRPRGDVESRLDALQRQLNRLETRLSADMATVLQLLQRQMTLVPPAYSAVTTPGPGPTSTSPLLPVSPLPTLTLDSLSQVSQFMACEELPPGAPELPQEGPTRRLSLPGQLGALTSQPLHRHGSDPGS

T1 sequence (Q13639 whole entry): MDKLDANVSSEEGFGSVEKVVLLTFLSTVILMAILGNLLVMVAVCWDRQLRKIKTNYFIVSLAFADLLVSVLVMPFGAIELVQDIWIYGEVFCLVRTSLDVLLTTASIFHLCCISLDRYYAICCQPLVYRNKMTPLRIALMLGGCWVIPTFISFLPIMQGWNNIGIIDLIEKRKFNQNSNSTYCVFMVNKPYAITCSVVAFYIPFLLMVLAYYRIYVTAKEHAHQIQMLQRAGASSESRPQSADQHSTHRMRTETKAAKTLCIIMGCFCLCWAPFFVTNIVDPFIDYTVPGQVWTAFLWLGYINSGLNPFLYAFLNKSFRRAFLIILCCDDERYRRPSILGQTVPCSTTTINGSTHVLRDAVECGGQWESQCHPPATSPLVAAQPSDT
Sequence of Voltage-gated inwardly rectifying potassium channel KCNH2 (Q12809 whole entry, the tested form may be a part): as the sequence (Q12809 whole entry) above

As a reminder, the Tmax is the time from dosing to the highest level. The term Cmax denotes the peak of the concentration-time curve. The AUC is the area under the concentration-time curve, a measure of exposure. Broadly, the logD is the decadic logarithm of the distribution of all forms, ionised or not, between an organic phase and buffer at a given pH. On to `Cc1oc(=O)oc1COC(=O)C(C)(C)c1ccc(CN2CCC(COC(=O)c3c4n(c5ccccc35)CCCO4)CC2)cc1`, for which the F in the series with Rattus norvegicus [1] came out at 16%. Besides, the “beta t1/2” value with Rattus norvegicus [2] amounted to 1.2 h. For the same compound, the Tmax with Rattus norvegicus [3] is 0.5 h. The Cmax with Rattus norvegicus [4] came to 817 ng/mL. Also, the AUC in the series with Rattus norvegicus [5] was 1206 ng·h/mL. The logD in series [6] amounted to 2.2.
For orientation: Ki means the equilibrium dissociation constant of an inhibitor or competing ligand from its target. What is called pKb is the Kb on a negative log10 scale, so that one unit is a factor of ten. On to `Cn1cc(C(=O)OCC2CCN(CCNS(C)(=O)=O)CC2)c2ccccc21`, for which the Ki in series [7] was 0.0398 nM. Also, the pKb in series [8] stood at 8.7.
By bioavailability is commonly meant dose-corrected exposure relative to a reference, in per cent. A higher bioavailability goes with much systemic uptake. In the case of `CC(C)(C)c1ccc(CN2CCC(COC(=O)c3c4n(c5ccccc35)CCCO4)CC2)cc1`, the F with Rattus norvegicus [1] turned out to be 1%. This compound yielded a bioavailability in series [9] of 6%. Also, the “beta t1/2” value with Rattus norvegicus [2] turned out to be 19.83 h. Further, the half-life in series [10] was 26.8 h. Further, the Tmax in the series with Rattus norvegicus [3] is 1.33 h; in [11], 5.67 h. Also, the results for the Cmax (in the series on Rattus norvegicus [4]; in [12]) were 13 ng/mL and 33 ng/mL, respectively. The AUC in the series with Rattus norvegicus [5] came out at 127 ng·h/mL; in the series on Rattus norvegicus [13], 533 ng·h/mL. In addition, in [6], the logD was 2.4.
In general, IC50 refers to the midpoint of a concentration-inhibition curve. As a reminder, the inhibition is the relative decrease from the control value, in per cent. Low readings indicate little suppression, high ones strong suppression. For `CC(C)(C(=O)O)c1ccc(CN2CCC(COC(=O)c3c4n(c5ccccc35)CCCO4)CC2)cc1`, the remaining at 1 h, 2 µM in series [14] was less than 0.1%. For the same compound, the bioavailability in [9] came to 3%. Further, the half-life in series [10] turned out to be 6.07 h. Moreover, in series [11], the Tmax is 0.2 h. The highest level in [12] (Cmax) was 130 ng/mL. In the series on Rattus norvegicus [13], the AUC came to 285 ng·h/mL. Half-maximal inhibition in [15] (IC50) was put at 69000 nM. Moreover, at hERG (KCNH2), the inhibition at 100 µM was found to be 55.8%. Further, in series [7], the Ki was 0.126 nM. Further, in series [8], the pKb came to 8.6. The compound further returned a logD in series [6] of -1.2.
`CCCCN1CCC(CNC(=O)c2c3n(c4ccccc24)CCCO3)CC1` [PIBOSEROD] had a Ki in series [7] of 0.1 nM. The pKb in series [8] was found to be 9.1.
